Laboratory results taken from ChEMBL document CHEMBL3351232, “Flemingins G-O, cytotoxic and antioxidant constituents of the leaves of Flemingia grahamiana” (J Nat Prod, 2014).

Columns and labels:
MCF7 = assay: Cytotoxicity against human MCF7 cells after 48 hrs by PrestoBlue cell viability assay; format: functional, cell-based; conditions: MCF7, 48 h
Outline: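 MCF-7 cells grown in DMEM with 10% FBS, 2 mM L-glutamine, penicillin and streptomycin, 37 °C, 5% CO2. Seeded for exponential growth, then after 24 h switched to medium containing compound or DMSO vehicle (0.1% or 1.0% v/v). Viability read by PrestoBlue fluorescence after 48 h, as % of vehicle control. Six replicates, at least three independent experiments, means ± SE.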

[1] = Antioxidant activity assessed as DPPH scavenging activity after 30 mins by spectrophotometry; format: physicochemical; conditions: 0.5 h; read-out: ED50 (the source's name)
Outline: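 Samples prepared in double-distilled methanol at 320, 160, 80, 40, 20, 10, 5 and 2.5 μg/mL. 1.0 mL added to 2.0 mL of 76 μM DPPH in methanol, held 30 min at room temperature, remaining DPPH read at 517 nm. Control was methanol plus DPPH; quercetin served as positive control. EC50 (50% absorbance decrease) obtained from a plot of % scavenged versus initial concentration.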

[2] = Activity index, ratio of compound ED50 to quercetin ED50 for antioxidant activity assessed as DPPH scavenging activity after 30 mins by spectrophotometry

Structure (SMILES) | IC50 (MCF7) [µM] | EC50 [1] [µM] | Ratio ED50 [2]
Cc1cc(O)c2c(c1)C(=O)c1cc(O)cc(O)c1C2=O [EMODIN] | 317 |  | 
CC(C)(O)/C=C/CC1(C)C=Cc2c(O)c(C(=O)/C=C/c3ccccc3O)cc(O)c2O1 (stereo not given) | > 236 |  | 
O=c1c(O)c(-c2ccc(O)c(O)c2)oc2cc(O)cc(O)c12 [QUERCETIN] |  | 2.5 | 
CC(C)(O)/C=C/CC1(C)C=Cc2c(O)c(C(=O)/C=C/c3cc(O)ccc3O)cc(O)c2O1 (stereo not given) | > 228 |  | 
CC(C)=CCCC1(C)C=Cc2c(O)c(C(=O)/C=C/c3ccccc3O)cc(O)c2O1 (stereo not given) | 8.9 | 4.4 | 1.8
CC(C)n1nc(C#Cc2ccncc2)c2c(N)ncnc21 | 5 |  | 
CC(C)=CCCC1(C)C=Cc2c(O)c(C(=O)/C=C/c3cc(O)ccc3O)cc(O)c2O1 (stereo not given) | 7.6 | 5.9 | 2.4
CC(C)=CCCC1(C)C=Cc2c(O)c(C(=O)/C=C/c3c(O)cccc3O)cc(O)c2O1 (stereo not given) | > 237 | 7.8 | 3.1
C=C(C)C(O)CCC1(C)C=Cc2c(O)c(C(=O)/C=C/c3ccccc3O)cc(O)c2O1 (mixture of isomers) | > 236 |  | 
C=C(C)C(O)CCC1(C)C=Cc2c(O)c(C(=O)/C=C/c3cc(O)ccc3O)cc(O)c2O1 (stereo not given) | 221 | 8.3 | 3.3
C=C(C)C(O)CCC1(C)C=Cc2c(O)c(C(=O)/C=C/c3c(O)cccc3O)cc(O)c2O1 (stereo not given) |  | 8.9 | 3.5
